# Screens deposited in PubChem by several laboratories.
# L major viab = inhibitors of Leishmania major promastigote growth | Leishmania major promastigotes, resazurin fluorescence viability | inhibition, % at 10 µM | 9% of 200,000 active | AID 1063; in the data active means inhibition above about 50%;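 further: promastigotes grown with compound for 44 hours at 28 °C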
# S1P4 antag = antagonists of human S1P4 receptor; S1P4-expressing cells, antagonist mode, reporter read-out; inhibition, % at 4.98 µM; 0.26% of 220,000 active; AID 1510; in the data active means inhibition above about 29%;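 further: 0% = wells stimulated with agonist and 100% = vehicle wells without agonist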
# Target sequence (O95977 whole entry, looked up): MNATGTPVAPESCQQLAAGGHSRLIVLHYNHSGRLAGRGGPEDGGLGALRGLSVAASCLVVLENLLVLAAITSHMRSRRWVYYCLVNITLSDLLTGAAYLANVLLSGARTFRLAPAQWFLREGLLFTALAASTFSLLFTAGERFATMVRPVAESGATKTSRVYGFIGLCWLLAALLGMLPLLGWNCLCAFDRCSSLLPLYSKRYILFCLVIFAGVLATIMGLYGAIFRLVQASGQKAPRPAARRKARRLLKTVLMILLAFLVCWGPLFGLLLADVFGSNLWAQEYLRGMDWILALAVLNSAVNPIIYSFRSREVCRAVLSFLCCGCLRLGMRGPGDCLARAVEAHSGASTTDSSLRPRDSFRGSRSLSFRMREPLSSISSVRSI
# S1P4 ag = agonists of human S1P4 receptor; O95977; S1P4-expressing cell line, agonist reporter assay; activation, % at 4.98 µM; 0.35% of 220,000 active; AID 1509; in the data active means activation above about 11%;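 further: 0% = DMSO vehicle and 100% = reference agonist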
# MDM2 E3 inh = Mdm2 E3 ligase (human) inhibition; Q00987; cell-based MDM2 ubiquitination luciferase reporter, 2 h; 0 = plate control, 100 = twice control, blank-subtracted; signal enhancement, % at 5 µM; 0.11% of 210,000 active; AID 1230;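 active means signal enhancement of 30% or more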;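 further: luminescence tracks abundance of the self-degrading MDM2-luciferase fusion protein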
#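 system = mammalian cells stably expressing self-ubiquitinating, self-degrading MDM2 E3–luciferase fusion | quantity = 2000 cells per well seeded | incubation = 4 h cell settling then 2 h compound exposure, 37 °C | signal = SteadyLite luminescence, 15 min reagent step | benchmarks = plate control and blank wells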
# S1P3 antag = antagonists of human S1P3 receptor; Q99500; CHO S1P3 NFAT-BLA reporter, FRET fluorescence, antagonist mode; inhibition, % at 4.98 µM; 0.27% of 170,000 active;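 active means inhibition above the plate cutoff, the mean inhibition of test wells on that plate plus 3 SD, cut at about 28% in these data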;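 further: cells challenged with S1P at its EC80 of 0.8 µM; blue over green emission ratio from cleaved BLA substrate after 4 h stimulation; 0% = S1P-stimulated wells and 100% = unstimulated DMSO-only wells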
# * marks the source's active call; other numbers are inactive results; . = no result given. This is one part of a sample in which hits are shown more often than they occur.
SMILES,L major viab,S1P4 antag,S1P4 ag,MDM2 E3 inh,S1P3 antag
O=C(NC1CCCC1)C1CCCN1C(=O)Nc1ccc(Cl)cc1 (stereo unspecified),-5.1,-9.8,-1.9,-23.3,-4.8
CC(=O)n1cc([C@H]2C=C(C(=O)Nc3ccccc3)O[C@@H](OCc3ccc(CO)cc3)C2)c2ccccc21,60.0*,8.6,-0.3,.,-14.2
CCN1CCS/C1=C/C=C/C1=[N+](CC)CCS1,100.2*,-0.6,0.3,-19.7,-4.5
Cc1ccc(Nc2ncc(C(=O)NCCCN3CCN(C)CC3)c3ccccc23)cc1Cl,84.1*,-12.1,-1.3,-3.3,5.3
CCOC(=O)c1cc2c(ccn2C)n1CC(=O)N1CCCC(C)C1 (stereo unspecified),10.7,5.5,-0.6,16.7,.
COc1ccc(Cn2c(=O)sc3ccccc3c2=O)cc1,18.1,12.5,-0.1,2.9,4.1
Cc1ccccc1OCCn1cc(C(=S)N2CCN(C)CC2)c2ccccc21,79.1*,3.2,-0.6,8.9,1.4
CC(C)N1C(=O)S/C(=C/c2cccnc2)C1=O,71.0*,0.1,-1.6,8.5,.
O=C(NNc1c(Cl)cc(Cl)cc1Cl)c1cccc([N+](=O)[O-])c1,79.2*,-32.3,-0.3,-20.2,8.2
COc1ccccc1NC(=O)C(=O)N/N=C/c1cccs1,54.7*,-6.4,-1.3,-12.7,6.0
Cc1nn(-c2ccccc2)c(N2CCCC2)c1/C=N/Nc1ccc(S(=O)(=O)Nc2ccccc2)cc1[N+](=O)[O-],97.4*,-12.1,0.1,-9.0,-3.8
CC1(C)CC2CC(C)(CN2C(=O)COC(=O)c2ccc(Cl)c(N)c2)C1 (stereo unspecified),5.8,-0.7,2.2,-11.2,.
CC(C)c1nc(SCC(=O)Nc2c[nH]c(=O)[nH]c2=O)c2cnn(-c3ccccc3)c2n1,27.8,7.4,0.6,-2.0,-13.0
CCOc1ccc(CN2CCN(Cc3[nH]c4ccc(OC)cc4c3C)CC2CCO)cc1 (stereo unspecified),56.5*,-8.1,-0.4,2.9,3.5
O=C(CN1CCN(Cc2ccccc2)CC1)Nc1ccc([N+](=O)[O-])cc1C(=O)Nc1ccccc1F,99.2*,8.1,0.5,-13.1,-13.3
CCOc1ccc(N2C(=O)/C(=C/c3cc(OC)c(OC)c(OC)c3)N(CC(=O)OC)C2=S)cc1,99.8*,-1.4,-2.8,-6.6,.
CSc1ncc(CN2CCCC(C(=O)c3ccc(C(C)(C)C)cc3)C2)cn1 (stereo unspecified),88.5*,0.7,-0.5,-10.6,-1.8
O=C(O)CCn1c(=S)n(CCC(=O)O)c2ccccc21,.,9.8,-0.9,.,-1.5
CCOc1ccc(N(CC(=O)NCC2CCCO2)S(=O)(=O)c2ccc(Cl)cc2)cc1 (stereo unspecified),70.2*,-10.9,2.4,-8.9,.
CCN(CC)S(=O)(=O)c1cc(NC(=O)CCNC(=O)c2ccccc2Cl)ccc1C,9.4,-3.4,3.6,-5.2,-13.8
COc1ccc(C(c2nnnn2Cc2ccc(F)cc2)N2CCN(c3ccccc3)CC2)cc1 (stereo unspecified),74.2*,-12.7,0.5,-12.9,34.2
O=C(NCc1cc(C(F)(F)F)cc(C(F)(F)F)c1)C1CC(c2ccccc2[N+](=O)[O-])=NO1 (stereo unspecified),87.8*,1.6,1.6,-10.2,.
COc1cc(C=O)ccc1OCC(=O)N1CCCC1,-6.7,-7.1,3.7,-0.2,-14.3
Cc1ccc(OCC(=O)N2CCC(N3CCCCCC3)CC2)cc1,86.9*,-13.1,2.5,5.3,.
O=c1c2nncn2c2cc(C(F)(F)F)ccc2n1CCNc1ncc(C(F)(F)F)cc1Cl,.,1.1,0.2,.,-7.9
SMILES,L major viab,S1P4 antag,S1P4 ag,MDM2 E3 inh,S1P3 antag
COc1ccccc1NC(=O)c1cnc(Nc2ccccc2OC)c2ccccc12,95.3*,-4.6,2.4,-14.8,-2.8
CSc1nc(N)nc(C2CC2)n1,.,10.2,1.8,-4.5,-14.3
Cc1ccc(-c2cc(C(=O)Nc3ccc4c(c3)OCCO4)c3ccccc3n2)cc1,35.4,-4.5,-0.2,-7.8,.
Cc1cccc(C(C)C)c1NC(=O)COC(=O)c1cccc(S(=O)(=O)N2CCc3ccccc3C2)c1,-6.9,-18.0,0.4,-17.7,-9.1
CC1(C)CC(=O)C2=C(C1)OC(N)=C(C#N)C2c1cn(-c2ccccc2)nc1-c1ccc(F)cc1 (stereo unspecified),66.5*,6.7,5.7,-8.2,-6.3
COc1ccc(Cn2nc(C)n(N(C)c3ncc(C(F)(F)F)cc3Cl)c2=O)cc1,98.7*,-4.1,1.6,-2.6,.
Cc1nc2ccccc2c(=O)n1NC(=O)c1c(O)c2c(n(CC(C)C)c1=O)CCCC2,-4.7,-1.4,-0.2,1.9,23.1
CC1CCN(c2nc3c(c(=O)[nH]c(=O)n3C)n2CCSc2ncccn2)CC1,.,.,.,.,-19.3
C=CCc1cccc(CNc2nc3ccccc3n2CCC)c1O,21.2,6.6,-3.0,-9.9,76.7*
C/C(CC1CC2=C(CC1(C)C)C(C)(C)CCC2)=N\NC(N)=S (stereo unspecified),100.5*,11.8,2.0,-12.4,.
Cc1onc(-c2ccccc2)c1C(=O)Nc1sc2c(c1C(N)=O)CCC2,23.6,7.2,1.1,4.7,.
c1cncc(CNc2cccc(-c3nc4ccccc4[nH]3)c2)c1,67.4*,-16.2,0.5,-3.8,20.6
O=C(NC1CC1)C1CCN(C2CCN(C(=O)/C=C/c3cccc(F)c3F)CC2)CC1,81.7*,-4.1,0.2,0.9,-6.2
CCN(CC)CCCNc1nc2cc(OC)c(OC)cc2c2nc(-c3cccnc3)nn12,100.7*,-30.4,0.3,-21.1,.
CNCCCCOc1ccccc1Cc1ccccc1,.,1.8,-0.4,.,-4.7
COc1ccc(-c2cc(C(F)(F)F)nc(N3CCCCC3)n2)cc1OC,14.3,-5.0,0.0,-20.0,.
COc1ccc(NC(=O)COC(=O)CCNS(=O)(=O)c2ccc(Cl)cc2)cc1,.,-18.9,1.2,.,4.3
Cc1cc(N)n(Cc2ccc(Cl)cc2)n1,14.7,2.2,1.1,-2.0,-23.2
COc1c(/C=N/Nc2ccc([N+](=O)[O-])cc2[N+](=O)[O-])c(C)nn1-c1ccccc1,0.9,-4.5,-3.2,-7.9,.
O=C(NCCCN1CCOCC1)c1ccccc1,-5.5,-0.8,-1.7,-21.1,.
COc1ccc(C2c3ccc4ccccc4c3Oc3ncn(CCN4CCOCC4)c(=N)c32)cc1 (stereo unspecified),100.4*,-11.4,-0.3,-17.8,.
CCC(C(=O)Nc1ccsc1C(=O)OC)c1ccccc1 (stereo unspecified),0.7,-45.1,-1.2,15.9,-3.0
COc1ccc(OC)c(/C(O)=C/C(=O)C(=O)Nc2ccccc2OC)c1,95.5*,-29.7,-4.5,-9.8,.
Cn1c(=O)c2c(nc(SCCN3CCCCC3)n2Cc2ccc(Cl)cc2)n(C)c1=O,90.2*,-1.0,-0.2,-7.5,.
Cc1oc(C)c2c(=O)ccc3c(c12)OC(N)=C(C#N)C3c1ccc(F)cc1 (stereo unspecified),60.0*,-1.6,-0.6,-13.8,-22.9
O=C(CSc1nccc(=O)[nH]1)Nc1ccc(F)c([N+](=O)[O-])c1,50.5*,-17.8,0.7,-6.7,-11.4
